The source made the active and inactive calls. The rule behind the calls is not given here.
Experiments:
Mus musculus [1] = assay: Antiamnesic activity in Albino LACA mouse assessed as scopolamine-induced increase in escape latency time administered intraperitoneally 5 mins post scopolamine challenge for 35 mins by Morris water maze test (reference value: 49.35 +/- 2.21 secs); type: functional
Summary of the method: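 LACA albino mice, 25-35 g, either sex, housed five per group. Scopolamine 0.5 mg/kg i.p. or saline given 35 min before training, then vehicle (0.25% CMC suspension) or compound 1 mg/kg i.p. 5 min later. Water maze at 30 cm depth, 28 ± 2 °C, training over 5 days, 90 s maximum per trial, probe trial 90 s. Escape latency recorded, mean of 5 mice.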

Mus musculus [2] = assay: Antiamnesic activity in Albino LACA mouse assessed as decrease in scopolamine-induced increase in escape latency time administered intraperitoneally 5 mins post scopolamine challenge for 35 mins by Morris water maze test; type: functional, organism-based
Summary of the method: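 Mice of either sex, 25-35 g, housed in groups of five. […] Water maze: water 30 cm deep at 28 ± 2 °C, 5 days, 90 s maximum per trial, then a 90 s probe trial. Read-out is escape latency; n = 5, mean ± SEM.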

Acetylcholinesterase = target: T1, Acetylcholinesterase (Mus musculus, UniProt P21836); assay: biochemical; type: tissue-based, LACA, Brain
T1 sequence (P21836 whole entry): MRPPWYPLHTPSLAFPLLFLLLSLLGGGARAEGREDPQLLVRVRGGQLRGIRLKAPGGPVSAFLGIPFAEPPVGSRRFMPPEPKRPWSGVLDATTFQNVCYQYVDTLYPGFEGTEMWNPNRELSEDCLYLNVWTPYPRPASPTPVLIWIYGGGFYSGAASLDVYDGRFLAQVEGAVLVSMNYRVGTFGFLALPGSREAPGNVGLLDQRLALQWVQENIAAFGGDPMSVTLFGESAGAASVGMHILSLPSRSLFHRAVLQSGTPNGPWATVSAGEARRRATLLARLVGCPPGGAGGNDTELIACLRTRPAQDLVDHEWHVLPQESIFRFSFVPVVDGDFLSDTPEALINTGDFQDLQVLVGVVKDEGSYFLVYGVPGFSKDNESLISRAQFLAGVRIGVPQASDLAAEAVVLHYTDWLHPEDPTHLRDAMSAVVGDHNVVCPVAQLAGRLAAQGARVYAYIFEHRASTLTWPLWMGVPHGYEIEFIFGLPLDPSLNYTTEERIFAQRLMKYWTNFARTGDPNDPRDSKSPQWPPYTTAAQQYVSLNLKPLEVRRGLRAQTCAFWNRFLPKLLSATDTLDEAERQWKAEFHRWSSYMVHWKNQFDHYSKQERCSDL

Compound | Time (Mus musculus [1]) | Activity (Mus musculus [2]) | IC50 (Acetylcholinesterase)
O=c1cc(OCCCN2CCN(c3ccccc3F)CC2)c2ccccc2o1 | 11.8 s | Active | 5.2 µM
O=C(Oc1cc(=O)oc2ccccc12)N1CCN(c2ccccc2)CC1 |  | Active | 74.8 µM
O=c1cc(OCCCCN2CCN(c3ncccn3)CC2)c2ccccc2o1 |  | Active | 34.8 µM
O=c1cc(OCCCN2CCN(c3ccccc3)CC2)c2ccccc2o1 | 8.05 s | Active | 2.42 µM
COc1ccc(CCNCCCOc2cc(=O)oc3ccccc23)cc1OC |  | Active | 47.1 µM
O=c1cc(OCCCN2CCC(Cc3ccccc3)CC2)c2ccccc2o1 |  | Active | 11.4 µM
O=c1cc(OCCCCN2CCN(c3ccccn3)CC2)c2ccccc2o1 |  | Active | 37.5 µM
O=c1cc(OCCCCN2CCN(c3ccccc3F)CC2)c2ccccc2o1 |  | Active | 29.7 µM
O=c1cc(OCCCN2CCN(c3ccc(F)cc3)CC2)c2ccccc2o1 |  | Active | 9.5 µM
O=C(NCCc1ccccc1)Oc1cc(=O)oc2ccccc12 |  | Active | 83.4 µM
O=c1cc(OCCCCN2CCN(c3ccccc3)CC2)c2ccccc2o1 |  | Active | 14.9 µM
O=c1cc(OCCCNCCc2ccccc2)c2ccccc2o1 |  | Active | 66.9 µM
O=c1cc(OCCCN2CCN(c3ccccn3)CC2)c2ccccc2o1 |  | Active | 16.1 µM
O=c1cc(OCCCN2CCN(c3ncccn3)CC2)c2ccccc2o1 | 13.98 s | Active | 21.6 µM

Reference: ChEMBL document CHEMBL4431342, “Coumarin derivatives as potential inhibitors of acetylcholinesterase: Synthesis, molecular docking and biological studies” (Bioorg Med Chem, 2016)
